High-throughput results: PubChem, The Scripps Research Institute Molecular Screening Center
5HT1a ag – activates the human 5-HT1a serotonin receptor. P08908. CHO 5-HT1a Ga15 NFAT-bla reporter, FRET ratio; 0% basal, 100% maximal reference agonist. activation, % at 10 µM. 0.56% of 65,000 active. AID 567;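 active means activation above the screen-wide mean activation plus 3 SD, cut at about 19% in these data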;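 further: 0% = DMSO wells and 100% = 5-CT at EC100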
Target sequence (P08908 whole entry, looked up): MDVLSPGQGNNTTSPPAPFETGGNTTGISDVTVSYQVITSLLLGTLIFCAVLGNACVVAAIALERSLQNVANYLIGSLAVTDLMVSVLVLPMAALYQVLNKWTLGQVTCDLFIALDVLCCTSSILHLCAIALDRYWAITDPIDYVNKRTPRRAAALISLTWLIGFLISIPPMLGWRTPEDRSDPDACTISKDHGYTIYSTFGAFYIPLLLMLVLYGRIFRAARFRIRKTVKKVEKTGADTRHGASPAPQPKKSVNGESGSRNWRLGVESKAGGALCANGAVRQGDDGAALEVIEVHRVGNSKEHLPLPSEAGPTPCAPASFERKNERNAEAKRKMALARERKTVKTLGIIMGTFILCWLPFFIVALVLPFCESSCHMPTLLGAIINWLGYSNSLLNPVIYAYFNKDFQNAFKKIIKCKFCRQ
5-HT1A blocker – antagonists of human 5-HT1a serotonin receptor. inhibition, % at 10 µM. P08908. 0.68% of 62,000 active. CHO 5-HT1a Ga15 NFAT-bla reporter, antagonist mode;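 active means inhibition above the mean of all tested compounds plus 3 SD, cut at about 43% in these data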;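 further: receptor stimulated by 5-CT agonist at 100 nM near EC80; beta-lactamase reporter measured by ratiometric fluorescence of a cleavable substrate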
HTR1E agonist – 5-HT1E (human) receptor agonism | P28566 | CHO 5-HT1E Ga15 NFAT-bla reporter, FRET; 0% DMSO wells, 100% control agonist wells | activation, % at 6 µM | 0.69% of 65,000 active | AID 574;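 active means activation above a set limit, the screen-wide mean activation plus 3 SD, cut at about 8.5% in these data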;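 further: 100% = positive control agonist at 1 µM giving full maximal response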
S1P1 ag-PAM – activates or potentiates agonism at human S1P1 receptor. activation, % at 9.5 µM. S1P1 CRE-bla cells, forskolin, beta-lactamase FRET, potentiator mode; S1P1 agonist co-added at EC20, 2 nM; 100% = saturating reference agonist, 0% = basal. 0.57% of 56,000 active;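 active means activation above a cutoff set at the mean activation of all tested compounds plus 3 SD, cut at about 54% in these data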;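 further: forskolin at 4 µM as EC80 and the EC20 agonist is SEW2871; 100% = SEW2871 at its EC100 plus forskolin at EC80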
S1P3 ag – agonists of human S1P3 receptor; S1P3 NFAT-BLA reporter cells, agonism, FRET ratio; relative to 1 µM S1P, basal subtracted; 0.1% of 60,000 active; activation, % at 4.5 µM; Q99500;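 active means activation above the screen-wide mean plus 3 SD, cut at about 4.5% in these data, passing the limit was not always enough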
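Material: Human S1P3 NFAT-BLA reporter CHO cells | Incubation: Overnight plating, 4 h compound 37 °C, 2 h substrate RT | Signal: FRET β-lactamase substrate fluorescence, excitation 405 nm, 460/535 nm emission ratio, background-subtracted | Compound: 4.5 µM final, single dose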
HTR1E antagonist – blocks the human 5-HT1E serotonin receptor; P28566; AID 571; inhibition, % at 6 µM; 0.99% of 65,000 active; CHO 5-HT1E Ga15 NFAT-bla reporter, FRET, antagonist;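 active means inhibition above a set limit, the mean inhibition across every tested compound plus 3 SD, cut at about 29% in these data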;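 further: signal is the 460 over 535 nm emission ratio of beta-lactamase substrate; 0% = agonist plus DMSO wells and 100% = wells without agonist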
The depositor's hits bear a star; . = not tested or not shown. The list is not random: actives were taken first. Their share in the collection is about 3%.

SMILES	5HT1a ag	5-HT1A blocker	HTR1E agonist	S1P1 ag-PAM	S1P3 ag	HTR1E antagonist
CCOc1ccc(N=CC2=C(O)CC(C)(C)CC2=O)cc1	-3	10	0	23	-1	7
CCC(C)(C(=O)NC1CCCC1)N(Cc1ccco1)C(=O)c1ccc2c(c1)OCO2 (configuration not stated)	-2	49*	0	1	-1	-20
CCOC(=O)N1CCN(C(=O)CSc2nnc(C3COc4ccccc4O3)o2)CC1 (configuration not stated)	78*	-12	0	9	0	8
Cc1ccc(CNC(=O)c2cc3c(=O)n4cccc(C)c4nc3n(CC3CCCO3)c2=N)cc1 (configuration not stated)	3	-15	2	-36	1	-18
Cc1cc(N2CCN(C(=O)OC(C)(C)C)CC2)n2ncnc2n1	-3	-4	0	1	1	3
O=C(Nc1nc(-c2cc(Cl)sc2Cl)cs1)c1cccs1	279*	49*	1	35	0	-1
c1ccc(N2CCN(Cc3ccnc4ccccc34)CC2)cc1	1	15	1	78*	-2	17
CCOC(=O)N1CCN(C(=O)CSc2nnc(Cc3cccn3C)n2CCc2ccccc2)CC1	0	-6	0	-15	-1	-11
CC(=O)c1cccc(NC(=O)c2cc3nc(C)cc(C)n3n2)c1	0	7	-1	.	-1	6
COc1ccc(S(=O)(=O)Nc2ccc3c(c2)OCCO3)cc1Cl	0	10	0	18	-1	4
CC(C)C(OC(=O)c1cccs1)C(=O)NCc1ccco1 (configuration not stated)	-3	24	-1	-12	-2	12
O=C(O)COc1ccc2c(c1)OCCO2	-2	1	0	5	-2	5
Cn1c(N2CCN(C(=O)NCc3ccccc3)CC2)nc2ccccc21	0	-11	0	3	0	-2
Cc1cc(=O)oc(C)c1C(=O)n1nc(C)c2c1C[C@@H]1[C@H]2C1(C)C	1	.	0	14	0	4
COc1cc(S(=O)(=O)N2CCN(c3ccccc3F)CC2)ccc1Cl	21*	-5	0	-4	-1	-1
Oc1c(CN2CCOCC2)cc(COCc2ccccc2)c2cccnc12	-1	17	1	8	-1	43*
Cc1cccc2cc(C#N)c(N3CCN(C)CC3)nc12	2	-3	23*	-16	0	-5
O=C(CN1CCC(O)CC1)N1c2ccccc2C=Cc2ccccc21	2	-4	0	6	-1	-7
CCC(C)(C)n1nnnc1C(CC(C)C)N1CCC(C(N)=O)CC1 (configuration not stated)	0	-11	0	1	0	-20
CCCCc1nc(SCC(=O)Nc2ccc(S(N)(=O)=O)cc2)n[nH]1	-1	-5	14*	-11	2	0
O=C(NC1CCCCC1)C(c1ccco1)N(Cc1cccs1)C(=O)Cn1nnc2ccccc21 (configuration not stated)	-3	46*	-1	-20	0	8
Cc1ccc2nc(N3CCN(C(=O)c4cccs4)CC3)c(C#N)cc2c1	-3	3	1	1	-1	-7
Cc1ccc(C(=O)C2CCN(CC(=O)Nc3ccc4c(c3)OCCO4)CC2)cc1	0	-12	2	22	0	-4
O=C(O)c1ccc2cccc(Cl)c2c1O	-3	52*	0	16	-1	1
CC1(C)CC(=O)C(C=Nc2ccc(O)cc2)=C(O)C1	-5	12	0	51	-2	10
SMILES	5HT1a ag	5-HT1A blocker	HTR1E agonist	S1P1 ag-PAM	S1P3 ag	HTR1E antagonist
CCCCCOC(=O)Cn1c(SCC(=O)Nc2ccccc2)nc2c1c(=O)[nH]c(=O)n2C	-1	-7	9.7*	-1	1	2
CCN(CC)S(=O)(=O)c1ccc2c(c1)nc(SCc1nc3ccsc3c(=O)[nH]1)n2CC	5	-5	0	-27	-1	3
COCCNS(=O)(=O)c1ccc(SC)cc1	-3	-3	1	.	0	4
CCCCOc1ccc(-c2nnn(CC(=O)NCc3ccco3)n2)cc1	-3	35	0	37	-1	29*
C(=N\c1nc2ccccc2n1Cc1ccccc1)/c1cccs1	2	1	0	.	-1	-2
O=C(Nc1nc(-c2ccc(Cl)s2)cs1)c1ccncc1	-5	21	0	126*	-1	4
CC(C)Oc1ccc(C(=O)Nc2ccc(N3CCCC3)cc2)cc1	50*	3	2	18	-2	-13
CCCn1c(CN2CCN(c3cccc(Cl)c3)CC2)nc2c1c(=O)n(C)c(=O)n2C	-1	8	0	135*	-1	-3
c1ccc(CNc2ncnc3c2cnn3-c2ccccc2)cc1	2	7	0	6	0	29*
CCn1c(=O)cc(C(=O)OC)sc1=Nc1ccc(F)c(F)c1	0	6	1	5	0	38*
O=C(NCCCN1CCN(c2cccc(Cl)c2)CC1)c1ccc(N2CCCC2=O)cc1	15	46*	8	.	.	-6
O=C(CSc1nnc2ccccn12)NC(=O)NC1CCCC1	0	0	0	-13	0	-5
Cc1ccc(S(=O)(=O)N2CCCC2C(=O)OCc2ccco2)cc1 (configuration not stated)	-1	13	-2	6	-1	7
CCSc1nnc(NC(=O)c2cccc(OCc3c(C)noc3C)c2)s1	-1	-2	-1	.	.	-3
COCCn1c(=O)[nH]c2cc(C(=O)NCCCN3CCN(c4ccc(F)cc4)CC3)ccc2c1=O	7	32	0	.	.	5
CCn1c(=O)cc(SCC(=O)NCCCN2CCN(c3ccc(F)cc3)CC2)c2ccccc21	4	47*	0	.	.	-8
CCc1ccc(S(=O)(=O)NCCc2csc(-c3ccccc3)n2)s1	-2	-1	-1	65*	0	17
O=C(Nc1ccc2c(c1)OCO2)N1CCN(S(=O)(=O)c2ccc(Cl)cc2)CC1	-3	8	14*	-14	1	20
Cc1cc2nc(C)c(Cc3ccccc3)c(=O)n2[nH]1	-3	-1	-1	-5	-2	7
O=C(CCn1nnc2ccccc21)Nc1nnc(COc2ccc(F)cc2)s1	4	24	0	14	-1	15
